In assay [1] the target is T1, Kvβ2 (Rattus norvegicus, UniProt P62483, W272A).
T1 sequence (P62483 36-361 W272A): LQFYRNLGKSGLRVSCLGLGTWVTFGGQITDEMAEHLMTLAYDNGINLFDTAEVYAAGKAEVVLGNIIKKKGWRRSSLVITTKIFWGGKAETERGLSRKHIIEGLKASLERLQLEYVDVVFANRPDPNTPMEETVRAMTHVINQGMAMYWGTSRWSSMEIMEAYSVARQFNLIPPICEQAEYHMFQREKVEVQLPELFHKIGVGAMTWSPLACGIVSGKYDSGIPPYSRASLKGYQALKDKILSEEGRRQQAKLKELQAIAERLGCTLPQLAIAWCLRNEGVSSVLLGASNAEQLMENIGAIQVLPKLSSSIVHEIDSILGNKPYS
The assay can be described thus: scintillation proximity assay, competition with 3H-cortisone. As to conditions: read-out: % reduction of cortisone binding at 250 μM. On the technique in general: Scintillation proximity formats need no separation of bound from free tracer.

The target of assay [2] is T2, Kvβ1 (Rattus norvegicus, UniProt P63144, C7A). The assay can be described thus: inside-out patch clamp dose-response. Format: cell-based. On the technique in general: The patch-clamp technique gives a direct electrical read-out from membranes.
T2 sequence (P63144 whole entry C7A): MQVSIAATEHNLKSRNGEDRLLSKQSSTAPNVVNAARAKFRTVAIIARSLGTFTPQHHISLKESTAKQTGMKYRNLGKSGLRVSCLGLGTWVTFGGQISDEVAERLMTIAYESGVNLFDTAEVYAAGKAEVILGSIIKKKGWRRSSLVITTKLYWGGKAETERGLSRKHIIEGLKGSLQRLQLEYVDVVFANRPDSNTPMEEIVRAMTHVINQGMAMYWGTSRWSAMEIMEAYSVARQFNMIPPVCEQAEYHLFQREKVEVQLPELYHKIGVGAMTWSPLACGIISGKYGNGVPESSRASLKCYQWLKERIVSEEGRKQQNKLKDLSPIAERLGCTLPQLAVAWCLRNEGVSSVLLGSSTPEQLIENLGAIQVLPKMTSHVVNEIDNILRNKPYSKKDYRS
T2 sequence (P10499 whole entry partner): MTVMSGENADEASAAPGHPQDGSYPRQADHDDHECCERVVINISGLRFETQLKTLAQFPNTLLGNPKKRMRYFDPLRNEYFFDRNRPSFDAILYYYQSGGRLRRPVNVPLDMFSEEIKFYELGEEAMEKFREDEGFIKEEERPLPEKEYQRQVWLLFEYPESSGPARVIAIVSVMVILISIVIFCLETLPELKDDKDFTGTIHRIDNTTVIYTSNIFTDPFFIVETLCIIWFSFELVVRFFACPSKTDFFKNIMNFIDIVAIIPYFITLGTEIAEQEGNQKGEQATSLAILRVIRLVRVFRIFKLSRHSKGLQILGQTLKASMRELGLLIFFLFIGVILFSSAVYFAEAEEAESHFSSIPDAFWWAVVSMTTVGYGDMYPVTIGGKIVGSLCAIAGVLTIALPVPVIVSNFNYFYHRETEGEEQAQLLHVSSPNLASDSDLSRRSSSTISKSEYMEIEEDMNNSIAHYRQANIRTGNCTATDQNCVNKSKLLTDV
The target in assay [3] is T1, Kvβ2. Format: binding.
Assay [4] addresses T2, Kvβ1. Description: inside-out patch clamp dose-response. Format: cell-based. The essentials: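 Inside-out patches from Xenopus oocytes injected with mixed mRNAs of rat Kv1.1 and rat Kvβ1 (Cys7→Ala), or with a Kvβ1-Kv1.1 fused chimera. Currents elicited by stepping from −80 mV to +60 mV for 400 ms. Test compound was dissolved in DMSO, diluted into internal buffer (final 1% DMSO) and perfused at several concentrations. ΔIss = rise in steady-state current as a fraction of initial inactivating current. EC50 taken from the dose-response curve.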
The source holds these as a separate data set.

In assay [5] the target is T1, Kvβ2. The assay can be described thus: scintillation proximity assay, competition with 3H-cortisone. The conditions noted are these: read-out: % reduction of cortisone binding at 250 μM. The source holds these as a separate data set.

Read-outs that look alike come from different tables or passages of the source.

As to `CC(=O)OCC(=O)[C@@]1(O)CC[C@H]2[C@@H]3CCC4=CC(=O)CC[C@]4(C)[C@H]3C(=O)C[C@@]21C` [cortisone 21-acetate], the inhibition at 250 µM on Kvβ2 [1] worked out at 95 ± 0.2%. Moreover, the response on Kvβ1 [2] was half-maximal at 9 ± 1.1 µM (EC50).

On Kvβ2 [3], `C[C@]12CCC(=O)C=C1CC[C@@H]1[C@@H]2C(=O)C[C@@]2(C)[C@H]1CC[C@]2(O)C(=O)CO` [cortisone] gave a Ki of 30 ± 10 µM. Further, the EC50 at Kvβ1 [4] was 46 µM.

With `CCC(=O)O[C@]1(C(=O)SCF)[C@H](C)C[C@H]2[C@@H]3C[C@H](F)C4=CC(=O)C=C[C@]4(C)[C@@]3(F)[C@@H](O)C[C@@]21C` [fluticasone propionate], the inhibition at 250 µM at Kvβ2 [5] was found to be 98 ± 0.1%. The compound further displayed a concentration giving a half-maximal response (EC50) on Kvβ1 [2] of 0.037 ± 0.0011 µM.

By EC50 is commonly meant the concentration at which the effect is half-maximal. The low end stands for a more potent agent, the high end for a less potent agent. A word on the Ki: it is a dissociation constant, usually derived from enzyme kinetics or from competition with a known ligand. Lower therefore signals a stronger hold on the target.

These data come from publication PMC3567311 (ACS chemical biology, 2012).
